Data set [1] is filed under the species Rattus norvegicus. The data set is described as follows: Effect on electron transport protein complex 1 in Wistar-Han rat liver mitochondria using glutamate/malate as substrate assessed as mitochondrial transmembrane electric potential at 6 ug/mg relative to control.
Data set [2] is filed under the species Rattus norvegicus. In words: Effect on electron transport protein complex 2 in Wistar-Han rat liver mitochondria using succinate as substrate assessed as mitochondrial transmembrane electric potential at 3 ug/mg relative to control.
Data set [3] is filed under the species Rattus norvegicus. The data set is described as follows: Inhibition of electron transport protein complex 1/2 in Wistar-Han rat liver mitochondria using glutamate/malate and succinate as substrate assessed as increase of state 3 and 4 mitochondrial oxygen consumption at 3 to 6 ug/mg. The essentials: (§1)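 Compound (3 or 6 µg/mg protein) preincubated 1 min, then 10 mM glutamate/5 mM malate or 5 mM succinate + 3 µM rotenone. ADP 187.5 nmol/mg protein; oligomycin 1 µg; FCCP 1 µM. RCR = state 3/state 4; ADP/O per Chance and Williams. Expressed as % control, means ± SEM, three preparations.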

The species named for data set [4] is Rattus norvegicus. The data set is described as follows: Effect on electron transport protein complex 2 in Wistar-Han rat liver mitochondria using succinate as substrate assessed as ADP-induced depolarization at 3 ug/mg relative to control.
The species named for data set [5] is Rattus norvegicus. The data set is described as follows: Effect on electron transport protein complex 1 in Wistar-Han rat liver mitochondria using glutamate/malate as substrate assessed as ADP-induced depolarization at 6 ug/mg relative to control.
The test system of a further data set is BJ. The data set is described as follows: Induction of mitochondrial depolarization in human BJ cells at 1 ug/ml after 48 hrs by MitoTracker Red staining. It counts as cell-based. The method, boiled down:
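BJ normal human fibroblasts grown as monolayers in DMEM with 10% FBS, 37 °C, 5% CO2. Seeded on glass coverslips, attached 24 h, then exposed to compound (1 µg/ml) for 48 h. MitoTracker Red CMXRos (7.3 nM) added 30 min before end at 37 °C in dark. Methanol-fixed at -20 °C overnight, imaged by epifluorescence (63× objective). Three independent experiments.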

The species entered for data set [6] is Rattus norvegicus. The data set is described as follows: Effect on electron transport protein complex 2 in Wistar-Han rat liver mitochondria using succinate as substrate assessed as ADP-induced depolarization at 6 ug/mg relative to control.
The species entered for data set [7] is Rattus norvegicus. In words: Effect on electron transport protein complex 2 in Wistar-Han rat liver mitochondria using succinate as substrate assessed as mitochondrial transmembrane electric potential at 6 ug/mg relative to control.
The subject of a further data set is MCF7. The data set is described as follows: Induction of mitochondrial depolarization in human estrogen-sensitive MCF7 cells at 1 ug/ml after 48 hrs by MitoTracker Red staining. The class given is functional, cell-based. The method, boiled down:
(§2)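 Cells grown in DMEM with 10% FBS at 37 °C, 5% CO₂, seeded on coverslips, attached 24 h. Then 1 µg/ml compound for 48 h. MitoTracker Red CMXRos 7.3 nM added for the final 30 min. Cells fixed in cold methanol at −20 °C overnight and imaged by epifluorescence with a 63× objective. Three independent experiments.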

Data set [8] is filed under the species Rattus norvegicus. The data set is described as follows: Effect on electron transport protein complex 1 in Wistar-Han rat liver mitochondria using glutamate/malate as substrate assessed as ADP-induced depolarization at 3 ug/mg relative to control.
The species named for data set [9] is Rattus norvegicus. In words: Effect on electron transport protein complex 1 in Wistar-Han rat liver mitochondria using glutamate/malate as substrate assessed as phosphorylative lag phase at 6 ug/mg relative to control. The essentials: (§3)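 Membrane potential recorded by TPP⁺ electrode, 1 mg rat liver mitochondria, 30 °C, pH 7.2 sucrose/KCl medium with 3 μM TPP⁺. Compound (3 or 6 µg/mg protein) given 1 min before glutamate/malate (5/2.5 mM) or succinate (5 mM) + 3 µM rotenone. Lag phase follows the ADP pulse (125 nmol/mg protein).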

The species named for data set [10] is Rattus norvegicus. The data set is described as follows: Effect on electron transport protein complex 2 in Wistar-Han rat liver mitochondria using succinate as substrate assessed as phosphorylative lag phase at 3 ug/mg relative to control. The method, boiled down: as §3
Data set [11] is filed under the species Rattus norvegicus. The data set is described as follows: Effect on electron transport protein complex 1 in Wistar-Han rat liver mitochondria using glutamate/malate as substrate assessed as mitochondrial transmembrane electric potential at 3 ug/mg relative to control.
The species entered for data set [12] is Rattus norvegicus. In words: Effect on electron transport protein complex 1 in Wistar-Han rat liver mitochondria using glutamate/malate as substrate assessed as phosphorylative lag phase at 3 ug/mg relative to control. The method, boiled down:
as §3

For data set [13], the species on record is Rattus norvegicus. In words: Effect on electron transport protein complex 2 in Wistar-Han rat liver mitochondria using succinate as substrate assessed as phosphorylative lag phase at 6 ug/mg relative to control. The essentials: as §3
Data set [14] is filed under the species Rattus norvegicus. In words: Inhibition of electron transport protein complex 1/2 in Wistar-Han rat liver mitochondria using glutamate/malate and succinate as substrate assessed as decrease of respiratory control ratio at 6 ug/mg. The essentials: as §1
Another data set has as its system Hs-578T. The data set is described as follows: Induction of mitochondrial depolarization in human estrogen-insensitive Hs578T cells at 1 ug/ml after 48 hrs by MitoTracker Red staining. It counts as functional, cell-based. The method, boiled down: as §2
For data set [15], the species on record is Rattus norvegicus. In words: Inhibition of electron transport protein complex 1/2 in Wistar-Han rat liver mitochondria using glutamate/malate and succinate as substrate assessed as decrease of ADP/O ratio at 3 to 6 ug/mg. The method, boiled down:
as §1

The species named for data set [16] is Rattus norvegicus. The data set is described as follows: Increase of calcium-induced mitochondrial permeability transition in Wistar-Han rat liver mitochondria assessed as mitochondrial transmembrane electric potential after 2 mins. It counts as functional. The essentials: (§4)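 TPP⁺ electrode, 30 °C, 1 mg rat liver mitochondria in 1 ml 200 mM sucrose, 10 mM Tris-MOPS pH 7.2, 10 µM EGTA, 1 mM KH₂PO₄, 3 µM rotenone, 3 µM TPP⁺. Compound incubated with mitochondria 2 min (legend), then 5 mM succinate. Calcium 30–60 nmol pulses, depending on preparation. Controls: 1 µM cyclosporin A pre-incubated; FCCP.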

Data set [17] is filed under the species Rattus norvegicus. In words: Effect on calcium-induced mitochondrial swelling in Wistar-Han rat liver mitochondria assessed as mitochondrial transmembrane electric potential after 2 mins. It counts as functional. The method, boiled down: as §4
Data set [18] is filed under the species Rattus norvegicus. In words: Inhibition of electron transport protein complex 1/2 in Wistar-Han rat liver mitochondria using glutamate/malate and succinate as substrate assessed as increase of passive flux of protons through mitochondrial inner membrane at 3 to 6 ug/mg.
The species named for data set [19] is Rattus norvegicus. The data set is described as follows: Inhibition of electron transport protein complex 1/2 in Wistar-Han rat liver mitochondria using glutamate/malate and succinate as substrate assessed as decrease of FCCP-induced respiration at 3 to 6 ug/mg. The method, boiled down:
as §1

Activity calls are given as the source filed them. The calls are words filed in the database; no cut-off is given here.

Regarding `C=C(C[n+]1ccc(N(C)C)cc1)[C@@H]1CC[C@]2(C(=O)O)CC[C@]3(C)[C@H](CC[C@@H]4[C@@]5(C)CC[C@H](O)C(C)(C)[C@@H]5CC[C@]43C)[C@@H]12.[Br-]`, the Activity in the data set filed under Rattus norvegicus [1] was 229 mV; in the data set filed under Rattus norvegicus [2], 228 mV; in the data set listed under Rattus norvegicus [4] it was 22.4%; in the data set filed under Rattus norvegicus [5], 13.5%; in the data set with BJ it was “Non-toxic”; in the data set listed under Rattus norvegicus [6], 13.8%. The Activity was 228 mV in the data set filed under Rattus norvegicus [7]; 19.5% in the data set filed under Rattus norvegicus [8]; 63.3% in the data set listed under Rattus norvegicus [9]; 40.3% in the data set filed under Rattus norvegicus [10]; 229 mV in the data set filed under Rattus norvegicus [11]; 51% in the data set filed under Rattus norvegicus [12]. In addition, the Activity in the data set filed under Rattus norvegicus [13] amounted to 57%. The inhibition entry in the data set listed under Rattus norvegicus [3] was “inactive”. The outcome in the data set on MCF7 and in the data set with Hs-578T was inactive. The inhibition entry in the data set listed under Rattus norvegicus [14] was “Active”.

For `C=C(C)[C@@H]1CC[C@]2(COC(=O)C[n+]3ccc(N(C)C)cc3)CC[C@]3(C)[C@H](CC[C@@H]4[C@@]5(C)CC[C@H](O)C(C)(C)[C@@H]5CC[C@]43C)[C@@H]12`, the Activity stood at 225 mV in the data set filed under Rattus norvegicus [1]; 226 mV in the data set listed under Rattus norvegicus [2]; 28.5% in the data set filed under Rattus norvegicus [4]; 22.6% in the data set listed under Rattus norvegicus [5]; 27.8% in the data set listed under Rattus norvegicus [6]; 224 mV in the data set filed under Rattus norvegicus [7]. Further, the Activity in the data set listed under Rattus norvegicus [8] was found to be 22.5%; in the data set listed under Rattus norvegicus [9] it was 31%; in the data set listed under Rattus norvegicus [10], 39%; in the data set listed under Rattus norvegicus [11], 225 mV; in the data set filed under Rattus norvegicus [12], 28.8%; in the data set filed under Rattus norvegicus [13], 42%. The inhibition result in the data set filed under Rattus norvegicus [3] and in the data set listed under Rattus norvegicus [15] was “Active” in each case. For the same compound, the result in the data set listed under Rattus norvegicus [16] was Active. Besides, the outcome in the data set filed under Rattus norvegicus [17] was inactive.

Take `C=C(C[n+]1ccc(N(C)C)cc1)[C@@H]1CC[C@]2(COC(=O)C[n+]3ccc(N(C)C)cc3)CC[C@]3(C)[C@H](CC[C@@H]4[C@@]5(C)CC[C@H](OC(=O)C[n+]6ccc(N(C)C)cc6)C(C)(C)[C@@H]5CC[C@]43C)[C@@H]12.[Br-].[Br-].[Br-]`: the Activity was 226 mV in the data set listed under Rattus norvegicus [1]; 232 mV in the data set listed under Rattus norvegicus [2]; 30.3% in the data set filed under Rattus norvegicus [4]; 14.6% in the data set filed under Rattus norvegicus [5]; “Toxic” with BJ; 27.8% in the data set listed under Rattus norvegicus [6]. Further, the Activity in the data set listed under Rattus norvegicus [7] was determined as 228 mV; in the data set filed under Rattus norvegicus [8], 18.5%; in the data set listed under Rattus norvegicus [9], 46.5%; in the data set filed under Rattus norvegicus [10], 36%; in the data set listed under Rattus norvegicus [11], 225 mV; in the data set filed under Rattus norvegicus [12], 42.8%. Also, in the data set listed under Rattus norvegicus [13], the Activity worked out at 45.5%. Also, the inhibition entry in the data set listed under Rattus norvegicus [3] is “inactive”. The result in the data set with MCF7, in the data set listed under Rattus norvegicus [16] and with Hs-578T was Active. Also, the result in the data set filed under Rattus norvegicus [17] was inactive. Also, in the data set filed under Rattus norvegicus [14], the inhibition result was “Active”.

Consider `C=C(C)[C@@H]1CC[C@]2(COC(=O)C[n+]3ccc(N(C)C)cc3)CC[C@]3(C)[C@H](CC[C@@H]4[C@@]5(C)CC[C@H](OC(=O)C[n+]6ccc(N(C)C)cc6)C(C)(C)[C@@H]5CC[C@]43C)[C@@H]12.[Br-].[Br-]`, for which the Activity in the data set listed under Rattus norvegicus [1] was 225 mV; in the data set filed under Rattus norvegicus [2] it was 232 mV; in the data set filed under Rattus norvegicus [4] it was 30.6%; in the data set filed under Rattus norvegicus [5], 20.3%; in the data set on BJ, “Toxic”; in the data set filed under Rattus norvegicus [6], 27.7%. Besides, the Activity in the data set filed under Rattus norvegicus [7] is 229 mV; in the data set filed under Rattus norvegicus [8], 23.4%; in the data set filed under Rattus norvegicus [9], 46%; in the data set listed under Rattus norvegicus [10], 38.3%; in the data set filed under Rattus norvegicus [11] it was 225 mV; in the data set listed under Rattus norvegicus [12], 36.8%. In the data set listed under Rattus norvegicus [13], the Activity amounted to 40%. Moreover, the outcome with MCF7, in the data set filed under Rattus norvegicus [16] and with Hs-578T was Active. The inhibition entry in the data set listed under Rattus norvegicus [18] and in the data set listed under Rattus norvegicus [19] was “Active” in each case. Moreover, in the data set listed under Rattus norvegicus [17], the result was inactive.

Turning to `C=C(C)[C@@H]1CC[C@]2(CO)CC[C@]3(C)[C@H](CC[C@@H]4[C@@]5(C)CC[C@H](OC(=O)C[n+]6ccc(N(C)C)cc6)C(C)(C)[C@@H]5CC[C@]43C)[C@@H]12.[Cl-]`, the Activity is 222 mV in the data set listed under Rattus norvegicus [1]; 232 mV in the data set listed under Rattus norvegicus [2]; 36.2% in the data set listed under Rattus norvegicus [4]; 23.5% in the data set filed under Rattus norvegicus [5]; “Toxic” in the data set on BJ; 29.9% in the data set listed under Rattus norvegicus [6]. The Activity in the data set filed under Rattus norvegicus [7] was determined as 228 mV; in the data set filed under Rattus norvegicus [8], 26.5%; in the data set listed under Rattus norvegicus [9], 45%; in the data set listed under Rattus norvegicus [10], 38%; in the data set listed under Rattus norvegicus [11] it was 222 mV; in the data set filed under Rattus norvegicus [12], 27.8%. Also, the Activity in the data set filed under Rattus norvegicus [13] worked out at 53%. In the data set listed under Rattus norvegicus [3], the inhibition result is “inactive”. Also, the outcome in the data set on MCF7, in the data set filed under Rattus norvegicus [16] and in the data set with Hs-578T was Active. The result in the data set listed under Rattus norvegicus [17] was inactive.

The record behind these values is ChEMBL document CHEMBL3091455, “Dimethylaminopyridine derivatives of lupane triterpenoids cause mitochondrial disruption and induce the permeability transition” (Bioorg Med Chem, 2013).
